Series [1] relates to rat chronic constriction injury model of neuropathic pain. Nature of the series: Chronic constrictive injury. It is filed as in vivo. To be noted: rat CCI. Summed up:
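Male Sprague–Dawley rats (200–250 g, n = 10–15/group) received four loose chromic gut ligatures, 1 mm apart, on the sciatic nerve. From day 10 post-surgery, hind-paw withdrawal latency to a plantar thermal stimulus was read to 0.1 s (normal response within 15 s). Difference score: nonligated minus ligated. Sessions twice weekly, 3 days apart. Daily oral gavage, 1 h pre-test. Gabapentin 50/100 mg/kg po as control. Student's t-test.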

Series [2] is described as follows: Plasma levels of 1 after single oral dose in mice. It is filed as in vivo, mouse. Particulars: dose equivalent of 10 mg/kg of 1, plasma 30 min after administration. In short, it runs like this: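 Male CD-1 mice (25–30 g) got a single oral dose of 10 mg/kg parent equivalent in 50 mM HEPES-buffered saline, pH 7.4, made the same day. At 30 min, mice were killed with pentobarbital and blood taken by cardiac puncture into heparin. Plasma (200g, 15 min; stored −80 °C) was assayed by C18 LC-MS/MS, parent transition 279.986 > 203.066/247.173, losartan internal standard. Mean ± SEM, n = 3.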

The nature of series [3]: In vitro plasma stability / metabolite identification. Type of series: in vitro ADME. To be noted: 10 μM, 37 °C, 60 min incubation. Summed up:
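Mouse plasma was spiked at 10 μM and shaken at 37 °C. Triplicate aliquots at 0 and 60 min were quenched with 2 volumes of ice-cold acetonitrile containing 5 μM losartan, then centrifuged at 12000g for 10 min. Supernatant was diluted 1:1 with water. Parent loss and metabolites were tracked by C18 LC–ESI-TOF MS.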

The conditions of series [4]: cited from earlier work.
The next series deals with rhGCPII (Homo sapiens, UniProt Q04609). Nature of the series: GCPII radioenzymatic inhibition assay with 3H-NAAG. It is filed as biochemical. To be noted: relative to compound 1. Summed up: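 Recombinant human GCPII was started with a mix of 0.31 μM NAAG plus 15 nM 3H-NAAG (concentrations in the added mix). After 20 min, the reaction was stopped with 200 mM potassium phosphate, 50 mM EDTA and 2 mM β-mercaptoethanol, pH 7.4. Released glutamate was isolated by ion exchange and counted by scintillation. IC50 was fitted from inhibition curves.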
rhGCPII, sequence (Q04609 whole entry): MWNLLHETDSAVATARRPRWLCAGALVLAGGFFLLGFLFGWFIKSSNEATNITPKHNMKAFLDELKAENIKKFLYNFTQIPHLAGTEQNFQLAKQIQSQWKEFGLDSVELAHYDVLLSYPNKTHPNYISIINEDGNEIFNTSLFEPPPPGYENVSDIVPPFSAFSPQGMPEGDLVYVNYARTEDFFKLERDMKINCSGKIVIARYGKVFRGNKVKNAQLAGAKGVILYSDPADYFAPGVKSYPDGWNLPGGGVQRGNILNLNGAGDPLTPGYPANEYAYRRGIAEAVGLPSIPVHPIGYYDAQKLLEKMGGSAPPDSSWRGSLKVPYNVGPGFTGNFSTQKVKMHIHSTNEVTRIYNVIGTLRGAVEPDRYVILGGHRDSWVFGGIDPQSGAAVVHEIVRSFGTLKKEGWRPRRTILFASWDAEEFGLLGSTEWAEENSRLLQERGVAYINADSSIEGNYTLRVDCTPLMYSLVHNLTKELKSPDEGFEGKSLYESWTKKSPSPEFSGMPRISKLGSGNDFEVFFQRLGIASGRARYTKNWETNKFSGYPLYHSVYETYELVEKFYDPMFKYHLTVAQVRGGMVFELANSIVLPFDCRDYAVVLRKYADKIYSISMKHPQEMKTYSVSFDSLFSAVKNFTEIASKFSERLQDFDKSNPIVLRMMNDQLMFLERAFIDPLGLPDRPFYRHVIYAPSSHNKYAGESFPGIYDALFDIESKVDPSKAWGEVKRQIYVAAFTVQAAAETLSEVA

Series [5] in a line: Stability under GCPII enzyme assay conditions. Type of series: physicochemical. To be noted: 30 m in aqueous buffer; pH 8.0.

For the compound `CC(=O)Oc1ccc(CONC(=O)CCC(Cc2ccc(C(=O)O)cc2)C(=O)O)cc1` (stereo not shown) [Compound 12, 4-(5-(((4-Acetoxybenzyl)oxy)amino)-2-carboxy-5-oxopentyl)-benzoic Acid], the “effect on absolute latency of the sham operated side” value in series [1] (4.6 mg/kg/day po) was “no significant effect”. Also, in series [1] (12 at 4.6 mg/kg/day po (3 mg/kg equivalent of 1)), the “first day of significantly reduced thermal hyperalgesia” value was determined as 4 days. In addition, the “plasma levels of 1 following oral administration of prodrug (in words)” value (from here on “plasma levels”) in series [2] is reported as “equal or higher”. Besides, in series [3], the “stability / bioconversion in mouse plasma (in words)” value (“stability / bioconversion” below) is given as “complete conversion of prodrug 12 to 1”.
With `O=C(CCC(Cc1ccc(C(=O)O)cc1)C(=O)O)NO` (stereo not drawn) [Compound 1, 4-Carboxy-α-[3-(hydroxyamino)-3-oxopropyl]-benzenepropanoic acid], the “stability / bioconversion” value in series [3] is on record as “completely stable”. Moreover, the “distribution to sciatic nerves (in words)” value in series [4] is on record as “good distribution to sciatic nerves”.
Consider `CC(=O)ONC(=O)CCC(Cc1ccc(C(=O)O)cc1)C(=O)O` (stereo not shown) [Compound 7, 4-(5-(Acetoxyamino)-2-carboxy-5-oxopentyl)benzoic Acid], for which the “plasma levels” value in series [2] was “equal or higher”.
On to `CCOC(=O)c1ccc(CC(CCC(=O)NOCc2ccc(OC(C)=O)cc2)C(=O)O)cc1` (stereo not shown) [Compound 23, 5-(((4-Acetoxybenzyl)oxy)amino)-2-(4-(ethoxycarbonyl)benzyl)-5-oxopentanoic Acid], for which the “stability / bioconversion” value in series [3] was “not converted into 1”.
On to `Cc1oc(=O)oc1CONC(=O)CCC(Cc1ccc(C(=O)O)cc1)C(=O)O` (stereo not shown) [Compound 17, 4-(2-Carboxy-5-(((5-methyl-2-oxo-1,3-dioxol-4-yl)methoxy)-amino)-5-oxopentyl)benzoic Acid], for which the “fold less potency compared to 1 (GCPII inhibition)” value at rhGCPII is recorded as 12 fold. Also, in series [2], the “plasma levels” value is recorded as “equal or higher”. Also, the “stability under GCPII enzyme assay conditions (in words)” value in series [5] is on record as “partial hydrolysis to 1”.
For the compound `NCC1(CC(=O)O)CCCCC1` [gabapentin, reference compound], the “reversal of allodynia (positive control)” value in series [1] (100 mg/kg po daily, maintained throughout the dosing period) is reported as “significantly reversed allodynia”.
As for `CC(=O)Oc1ccc(CONC(=O)CCC(Cc2ccc(C(=O)OCOC(=O)OC(C)C)cc2)C(=O)O)cc1` (stereo not shown) [Compound 30, 5-(((4-Acetoxybenzyl)oxy)amino)-2-(4-((((isopropoxycarbonyl)-oxy)methoxy)carbonyl)benzyl)-5-oxopentanoic Acid], the “stability / bioconversion” value in series [3] is given as “completely hydrolyzed”.

Values taken from PMC5795597 (Journal of medicinal chemistry, 2017).
